Active and inactive are the calls of the source. No cut-off for these calls is given here.
Columns and labels:
Nucleic Acid [1] = experiment: Ratio of drug level in brain to blood in ddY mouse at 11.1 kBq, iv after 0.5 min by gamma counting; type: ADME, organism-based
Mus musculus [2] = experiment: In vivo binding affinity to GlyT1 in ddY mouse brain medullary region at 33.3 kBq, iv after 30 mins in presence of N-Me-SSR504734 2 mg/kg, iv administered 15 mins prior to compound administration relative to control; type: functional, Medulla of organ
Method in brief: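 Male ddY mice (6 W, 30–35 g) were given [125I]5 (ca. 33.3 kBq, 0.1 mL) iv via tail vein. Blocker (2 mg/kg in 30% DMSO/saline) was given iv 15 min before the tracer. Mice were killed 30 or 60 min after injection and the brain regions were dissected and weighed. Gamma counting gave % dose/g, compared with control; n = 5–6.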

Mus musculus [3] = experiment: In vivo binding affinity to GlyT1 in ddY mouse brain midbrain at 33.3 kBq, iv after 60 mins in presence of nonradioactive compound 2 mg/kg, iv administered 15 mins prior to compound administration relative to control; type: functional
Kidney = experiment: Drug uptake in ddY mouse kidney at 11.1 kBq, iv after 30 min by gamma counting; type: ADME, organism-based; conditions: in vivo, 0.5 h
Method in brief: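 Male ddY mice (6 weeks, 30–35 g) were given about 11.1 kBq of [125I]tracer in 0.1 mL i.v. via the tail vein. At each time point the animals were killed and organs dissected, weighed and gamma-counted. Uptake is expressed as % injected dose per gram of tissue, mean ± SD, n = 5–6.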

Nucleic Acid [4] = experiment: Ratio of drug level in brain to blood in ddY mouse at 11.1 kBq, iv after 180 min by gamma counting; type: ADME, organism-based; conditions: 3 h
Blood = experiment: Drug uptake in ddY mouse blood at 11.1 kBq, iv after 15 min by gamma counting; type: ADME, organism-based; conditions: in vivo
Method in brief: (§1)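 Male ddY mice (6 weeks, 30–35 g) received about 11.1 kBq [125I]tracer in 0.1 mL i.v. via tail vein. Killed at set times, organs dissected and weighed, radioactivity gamma counted. Reported as % injected dose/g tissue, mean ± SD, n = 5–6.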

Mus musculus [5] = experiment: In vivo binding affinity to GlyT1 in ddY mouse brain thalamus at 33.3 kBq, iv after 60 mins in presence of nonradioactive compound 2 mg/kg, iv administered 15 mins prior to compound administration relative to control; type: functional
Brain = experiment: Drug uptake in ddY mouse brain at 11.1 kBq, iv after 60 min by gamma counting; type: ADME, organism-based; conditions: in vivo, 1 h; method in brief: as §1
Heart = experiment: Drug uptake in ddY mouse heart at 11.1 kBq, iv after 60 min by gamma counting; type: ADME, organism-based; conditions: in vivo, 1 h; method in brief: as §1
[6] = target: T1, Sodium- and chloride-dependent glycine transporter 1 (Rattus norvegicus) (UniProt P28572); experiment: Binding affinity to GlyT1 in rat brain medullary region at 0.03 to 0.04 nM preincubated for 20 mins in binding buffer before compound addition measured after 30 mins by autoradiography in presence of 0.01 mM GlyT1 inhibitor SSR504734 relative to control; type: tissue-based; conditions: tested as the 125I-labelled form
T1 sequence (whole entry): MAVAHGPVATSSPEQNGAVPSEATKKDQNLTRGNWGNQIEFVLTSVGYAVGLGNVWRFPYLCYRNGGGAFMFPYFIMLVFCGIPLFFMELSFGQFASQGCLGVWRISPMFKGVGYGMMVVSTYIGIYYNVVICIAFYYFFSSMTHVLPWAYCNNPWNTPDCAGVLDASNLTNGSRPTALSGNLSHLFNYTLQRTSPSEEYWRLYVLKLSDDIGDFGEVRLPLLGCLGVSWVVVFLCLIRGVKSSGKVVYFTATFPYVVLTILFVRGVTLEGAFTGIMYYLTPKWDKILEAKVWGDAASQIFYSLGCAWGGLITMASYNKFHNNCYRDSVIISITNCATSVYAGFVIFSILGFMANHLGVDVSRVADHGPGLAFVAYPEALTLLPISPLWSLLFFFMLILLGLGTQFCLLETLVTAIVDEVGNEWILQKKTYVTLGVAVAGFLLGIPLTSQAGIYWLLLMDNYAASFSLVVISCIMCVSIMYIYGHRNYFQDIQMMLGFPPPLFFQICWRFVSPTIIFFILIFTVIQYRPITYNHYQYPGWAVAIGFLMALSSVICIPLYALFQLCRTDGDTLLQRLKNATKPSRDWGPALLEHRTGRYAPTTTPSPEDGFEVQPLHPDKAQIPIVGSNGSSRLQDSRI
Method in brief: (§2)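 Rat brain sagittal sections (20 µm) preincubated 20 min at 25 °C in Tris-HCl buffer pH 7.5 (NaCl, KCl, MgCl2, CaCl2), then 30 min at 25 °C with [125I] tracer (100 kBq, 0.03–0.04 nM) plus competitor (10 µM; glycine 1 or 10 mM). Cold washes, imaging plate 3 days, ROI PSL minus background per mm². % control from ≥triplicate slices, three rats.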

[7] = target: T1, Sodium- and chloride-dependent glycine transporter 1 (Rattus norvegicus); experiment: Binding affinity to GlyT1 in rat brain corpus callosum at 0.03 to 0.04 nM preincubated for 20 mins in binding buffer before compound addition measured after 30 mins by autoradiography in presence of GlyT1 inhibitor N-Me-SSR504734 relative to control; type: tissue-based; conditions: tested as the 125I-labelled form; method in brief: as §2
[8] = target: T1, Sodium- and chloride-dependent glycine transporter 1 (Rattus norvegicus); experiment: Binding affinity to GlyT1 in rat brain hippocampus at 0.03 to 0.04 nM preincubated for 20 mins in binding buffer before compound addition measured after 30 mins by autoradiography in presence of 0.01 mM GlyT1 inhibitor SSR504734 relative to control; type: tissue-based; conditions: tested as the 125I-labelled form; method in brief: as §2
[9] = target: T1, Sodium- and chloride-dependent glycine transporter 1 (Rattus norvegicus); experiment: Binding affinity to GlyT1 in rat brain cerebral cortex at 0.03 to 0.04 nM preincubated for 20 mins in binding buffer before compound addition measured after 30 mins by autoradiography in presence of 10 mM GlyT1 substrate glycine relative to control; type: tissue-based; conditions: tested as the 125I-labelled form; method in brief: as §2
Mus musculus [10] = experiment: In vivo binding affinity to GlyT1 in ddY mouse brain thalamus at 33.3 kBq, iv after 30 mins in presence of SSR504734 2 mg/kg, iv administered 15 mins prior to compound administration relative to control; type: functional, organism-based; parameters: dose 2 mg/kg; conditions: tested as the 125I-labelled form
[11] = target: T1, Sodium- and chloride-dependent glycine transporter 1 (Rattus norvegicus); experiment: Binding affinity to GlyT1 in rat brain medullary region at 0.03 to 0.04 nM preincubated for 20 mins in binding buffer before compound addition measured after 30 mins by autoradiography in presence of 10 mM GlyT1 substrate glycine relative to control; type: tissue-based; conditions: tested as the 125I-labelled form; method in brief: as §2
Mus musculus [12] = experiment: In vivo binding affinity to GlyT1 in ddY mouse brain cortex at 33.3 kBq, iv after 30 mins in presence of SSR504734 2 mg/kg, iv administered 15 mins prior to compound administration relative to control; type: functional, organism-based; parameters: dose 2 mg/kg; conditions: tested as the 125I-labelled form
Method in brief: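 Blocking study in male ddY mice (6 weeks, 30–35 g). The blocker (2 mg/kg in 30% DMSO/saline) was injected i.v. 15 min before about 33.3 kBq [125I]tracer i.v.; mice were killed at 30 or 60 min. Brains were divided into cortex, corpus callosum, hippocampus, thalamus, midbrain, medulla and cerebellum, weighed and gamma-counted as % dose/g. Values are mean ± SD, n = 5–6, compared to control by Kruskal–Wallis with Dunn's post-test.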

Mus musculus [13] = experiment: In vivo binding affinity to GlyT1 in ddY mouse brain striatum at 33.3 kBq, iv after 60 mins in presence of nonradioactive compound 2 mg/kg, iv administered 15 mins prior to compound administration relative to control; type: functional, organism-based; parameters: dose 2 mg/kg; conditions: tested as the 125I-labelled form

Row | Ratio (Nucleic Acid [1]) | Drug uptake (Kidney) | Ratio (Nucleic Acid [4]) | Drug uptake (Blood) | Drug uptake (Brain) | Drug uptake (Heart) | Activity [6] | Activity [7] | Activity [8] | Activity [9] | Activity [11] | Structure (SMILES) | Activity (Mus musculus [2]) | Activity (Mus musculus [3]) | Activity (Mus musculus [5]) | Activity (Mus musculus [10]) | Activity (Mus musculus [12]) | Activity (Mus musculus [13])
1 | 0.38 | 10.22 % ID/g | 0.85 | 0.69 % ID/g | 1.85 % ID/g | 2.79 % ID/g |  |  |  |  |  | CN1CCCC[C@H]1[C@@H](NC(=O)c1cccc(C(F)(F)F)c1[125I])c1ccccc1 | 59% | 51% | 58% |  |  | 
2 |  |  |  |  |  |  | 31.7% | 20.2% | 46.3% | 43.7% | 61.2% | CN1CCCC[C@H]1[C@@H](NC(=O)c1cccc(C(F)(F)F)c1I)c1ccccc1 |  |  |  | inactive | inactive | Active
